Key:
[1] = Selectivity index, ratio of IC50 for HT-29 cells to IC50 for transgenic DsRed2 Leishmania donovani promastigotes strain LV82; type: toxicity, cell-based; settings: human; read-out: Ratio IC50
How it was run: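 Ratio of the HT-29 cytotoxicity IC50 (72 h, sulforhodamine B) to the IC50 against DsRed2 L. donovani LV 82 promastigotes (72 h at 23 °C, flow cytometry).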

HT-29 = assay: Cytotoxicity against human HT-29 cells assessed as inhibition of cell survival after 72 hrs by sulforhodamine B assay; type: cell-based; settings: HT-29, 72 h
How it was run: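 HT-29 cells, 9500 per well, exposed to a concentration series in triplicate for 72 h. Controls: 10% DMSO in water (negative) and paclitaxel in that carrier (positive).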

Leishmania donovani [2] = assay: Antileishmanial activity against Leishmania donovani promastigotes stain LV82 infected in iv dosed BALB/c mouse assessed as parasite burden reduction in liver cells after 2 weeks of postinjection by Giemsa staining-light microscopy; type: functional, organism-based
How it was run: (§1)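 BALB/c mice infected by tail vein with 10^7 L. donovani LV 82 amastigotes; treated iv two weeks post-infection (100 µL; 2.8, 5.6 or 11.1 mg/kg in 10% DMSO/PBS; vehicle negative control; sodium stibogluconate 70 mg/kg positive control). Sacrificed two weeks later; liver and spleen weighed, impression smears MeOH-fixed, Giemsa-stained, amastigotes counted per 1000 host nuclei by light microscopy; LDU = organ weight (g) × that count.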

Leishmania donovani [3] = assay: Antileishmanial activity against transgenic DsRed2 Leishmania donovani promastigotes strain LV82 assessed as parasite killing after 72 hrs by flow cytometry; type: functional, organism-based; settings: LV82, 72 h
Leishmania donovani [4] = assay: Antileishmanial activity against Leishmania donovani […] stain LV82 infected in iv dosed BALB/c mouse assessed as parasite burden reduction in spleen cells after 2 weeks of postinjection by Giemsa staining-light microscopy; type: functional, organism-based; how it was run: as §1
Mus musculus = assay: Toxicity in BALB/c mouse at 2.8 to 70 mg/kg, iv after 2 weeks; type: organism-based; settings: in vivo, 336 h, in the assay text read “2.8 to 11.1 mg/kg” for “2.8 to 70 mg/kg”
How it was run: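 Infected BALB/c mice (about 18 g) watched for overt toxicity over two weeks after one 100 µL iv dose in 10% DMSO/PBS: vehicle, test doses 2.8, 5.6 or 11.1 mg/kg, or sodium stibogluconate 70 mg/kg.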

Row | SMILES | selectivity ratio [1] | IC50 (HT-29) [µM] | inhibition (Leishmania donovani [2]) | IC50 (Leishmania donovani [3]) [µM] | inhibition (Leishmania donovani [4]) | Activity (Mus musculus)
1 | COc1ccc2cc1Oc1ccc(cc1)C[C@H]1c3cc(OC)c(OC)c(c3CCN1C)Oc1c(O)c(OC)cc3c1[C@H](C2)NCC3 | 29.3 | 8.2 | Dose-dependent effect | 0.28 | Dose-dependent effect | Non-toxic
2 | COc1ccc2cc1Oc1ccc(cc1)C[C@H]1c3cc(OC)c(OC)c(c3CCN1C)Oc1c(OC)c(OC)cc3c1[C@H](C2)N(C)CC3 [THALIDASINE] | 0.5 | 5.5 | – | 10.1 | – | –
3 | COc1ccc2cc1Oc1ccc(cc1)C[C@H]1c3cc(OC)c(OC)c(c3CCN1C)Oc1c(O)c(OC)cc3c1[C@H](C2)N(C)CC3 [THALRUGOSIDINE] | 3.6 | 3.6 | – | 1 | – | –

From ChEMBL document CHEMBL3576854, “Northalrugosidine is a bisbenzyltetrahydroisoquinoline alkaloid from Thalictrum alpinum with in vivo antileishmanial activity” (J Nat Prod, 2015)
